In ChEMBL document CHEMBL1671684, “In vitro resistance profile of the hepatitis C virus NS3/4A protease inhibitor TMC435” (Antimicrob Agents Chemother, 2010):

The molecules below were run on Hepatitis C virus (assay: Antiviral activity against Hepatitis C virus subtype 1b expressing NS3 T54A mutant infected in HuH7 cells after 48 hrs by luciferase reporter assay). Conditions: genotype 1b, Huh-7, 48 h.
Type: functional, organism-based, Hepacivirus hominis
Outline: (§1)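 Genotype 1b con1 subgenomic bicistronic replicon (clone ET) with luciferase reporter and adaptive mutations E1202G, T1280I, K1846T, carrying site-directed NS3 single or double mutations. 10 μg wild-type or mutant replicon RNA electroporated into Huh7-lunet cells, seeded 4,000 cells/well over a nine-point inhibitor dilution series, 48 h at 37°C, 5% CO2, then luminescence read. EC50 taken as median of individual experiments; fold change relative to parental replicon EC50.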

| SMILES | EC50 [nM] |
| --- | --- |
| COc1ccc2c(O[C@@H]3C[C@H]4C(=O)N[C@]5(C(=O)NS(=O)(=O)C6CC6)C[C@H]5/C=C\CCCCN(C)C(=O)[C@@H]4C3)cc(-c3nc(C(C)C)cs3)nc2c1C [SIMEPREVIR] | 5.9 |

The molecules below were run on Hepatitis C virus (assay: Ratio of EC50 for Hepatitis C virus subtype 1b expressing NS3 Q80R and D168A mutant to EC50 for Hepatitis C virus subtype 1b expressing WT NS3 infected in HuH7 cells after 48 hrs by luciferase reporter assay). Conditions: not given.
Type: functional, Hepacivirus hominis, genotype 1b, Huh-7
Outline: (§2)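 Transient replicon assay: site-directed single or multiple NS3 mutations engineered into genotype 1b (con1, clone ET) subgenomic bicistronic replicon with luciferase reporter and adaptive mutations E1202G, T1280I, K1846T. Huh7-lunet cells electroporated with 10 μg wild-type or mutant replicon RNA, seeded 4,000 cells/well with nine-point inhibitor dilution; 48 h, 37°C, 5% CO2; luminescence read-out. EC50 as median of individual experiments; fold change versus parental replicon EC50.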

| SMILES | Ratio EC50 |
| --- | --- |
| COc1ccc2c(O[C@@H]3C[C@H]4C(=O)N[C@]5(C(=O)NS(=O)(=O)C6CC6)C[C@H]5/C=C\CCCCN(C)C(=O)[C@@H]4C3)cc(-c3nc(C(C)C)cs3)nc2c1C [SIMEPREVIR] | 2655 |

Each molecule was assayed on Hepatitis C virus (assay: Antiviral activity against Hepatitis C virus subtype 1b expressing NS3 Q80R and R155K mutant infected in HuH7 cells after 48 hrs by luciferase reporter assay). Conditions: genotype 1b, Huh-7, 48 h.
Type: functional, organism-based, Hepacivirus hominis
Outline: as §1

| SMILES | EC50 [nM] |
| --- | --- |
| COc1ccc2c(O[C@@H]3C[C@H]4C(=O)N[C@]5(C(=O)NS(=O)(=O)C6CC6)C[C@H]5/C=C\CCCCN(C)C(=O)[C@@H]4C3)cc(-c3nc(C(C)C)cs3)nc2c1C [SIMEPREVIR] | 2850 |

These molecules were tested on Hepatitis C virus (assay: Ratio of EC50 for Hepatitis C virus subtype 1b expressing NS3 Q80R and R155K mutant to EC50 for Hepatitis C virus subtype 1b expressing WT NS3 infected in HuH7 cells after 48 hrs by luciferase reporter assay). Conditions: not given.
Type: functional, Hepacivirus hominis, genotype 1b, Huh-7
Outline: as §2

| SMILES | Ratio EC50 |
| --- | --- |
| COc1ccc2c(O[C@@H]3C[C@H]4C(=O)N[C@]5(C(=O)NS(=O)(=O)C6CC6)C[C@H]5/C=C\CCCCN(C)C(=O)[C@@H]4C3)cc(-c3nc(C(C)C)cs3)nc2c1C [SIMEPREVIR] | 270 |

The molecules below were run on Hepatitis C virus (assay: Antiviral activity against Hepatitis C virus subtype 1b expressing NS3 D168N mutant infected in HuH7 cells after 48 hrs by luciferase reporter assay). Conditions: genotype 1b, Huh-7, 48 h.
Type: functional, organism-based, Hepacivirus hominis
Outline: as §1

| SMILES | EC50 [nM] |
| --- | --- |
| COc1ccc2c(O[C@@H]3C[C@H]4C(=O)N[C@]5(C(=O)NS(=O)(=O)C6CC6)C[C@H]5/C=C\CCCCN(C)C(=O)[C@@H]4C3)cc(-c3nc(C(C)C)cs3)nc2c1C [SIMEPREVIR] | 79 |

These molecules were tested on Hepatitis C virus (assay: Antiviral activity against Hepatitis C virus subtype 1b expressing NS3 V36L mutant infected in HuH7 cells after 48 hrs by luciferase reporter assay). Conditions: genotype 1b, Huh-7, 48 h.
Type: functional, organism-based, Hepacivirus hominis
Outline: as §1

| SMILES | EC50 [nM] |
| --- | --- |
| COc1ccc2c(O[C@@H]3C[C@H]4C(=O)N[C@]5(C(=O)NS(=O)(=O)C6CC6)C[C@H]5/C=C\CCCCN(C)C(=O)[C@@H]4C3)cc(-c3nc(C(C)C)cs3)nc2c1C [SIMEPREVIR] | 18 |

What follows are molecules tested on Hepatitis C virus (assay: Ratio of EC50 for Hepatitis C virus subtype 1b expressing NS3 D168A mutant to EC50 for Hepatitis C virus subtype 1b expressing WT NS3 infected in HuH7 cells after 48 hrs by luciferase reporter assay). Conditions: not given.
Type: functional, Hepacivirus hominis, genotype 1b, Huh-7
Outline: as §1

| SMILES | Ratio EC50 |
| --- | --- |
| COc1ccc2c(O[C@@H]3C[C@H]4C(=O)N[C@]5(C(=O)NS(=O)(=O)C6CC6)C[C@H]5/C=C\CCCCN(C)C(=O)[C@@H]4C3)cc(-c3nc(C(C)C)cs3)nc2c1C [SIMEPREVIR] | 594 |

These molecules were tested on Hepatitis C virus (assay: Ratio of EC50 for Hepatitis C virus subtype 1b expressing NS3 R155K mutant to EC50 for Hepatitis C virus subtype 1b expressing WT NS3 infected in HuH7 cells after 48 hrs by luciferase reporter assay). Conditions: not given.
Type: functional, Hepacivirus hominis, genotype 1b, Huh-7
Outline: as §2

| SMILES | Ratio EC50 |
| --- | --- |
| COc1ccc2c(O[C@@H]3C[C@H]4C(=O)N[C@]5(C(=O)NS(=O)(=O)C6CC6)C[C@H]5/C=C\CCCCN(C)C(=O)[C@@H]4C3)cc(-c3nc(C(C)C)cs3)nc2c1C [SIMEPREVIR] | 30 |

These molecules were tested on Hepatitis C virus (assay: Ratio of EC50 for Hepatitis C virus subtype 1b expressing NS3 D168H mutant to EC50 for Hepatitis C virus subtype 1b expressing WT NS3 infected in HuH7 cells after 48 hrs by luciferase reporter assay). Conditions: not given.
Type: functional, Hepacivirus hominis, genotype 1b, Huh-7
Outline: as §2

| SMILES | Ratio EC50 |
| --- | --- |
| COc1ccc2c(O[C@@H]3C[C@H]4C(=O)N[C@]5(C(=O)NS(=O)(=O)C6CC6)C[C@H]5/C=C\CCCCN(C)C(=O)[C@@H]4C3)cc(-c3nc(C(C)C)cs3)nc2c1C [SIMEPREVIR] | 368 |

The molecules below were run on Hepatitis C virus (assay: Ratio of EC50 for Hepatitis C virus subtype 1b expressing NS3 R109K mutant to EC50 for Hepatitis C virus subtype 1b expressing WT NS3 infected in HuH7 cells after 48 hrs by luciferase reporter assay). Conditions: not given.
Type: functional, Hepacivirus hominis, genotype 1b, Huh-7
Outline: as §2

| SMILES | Ratio EC50 |
| --- | --- |
| COc1ccc2c(O[C@@H]3C[C@H]4C(=O)N[C@]5(C(=O)NS(=O)(=O)C6CC6)C[C@H]5/C=C\CCCCN(C)C(=O)[C@@H]4C3)cc(-c3nc(C(C)C)cs3)nc2c1C [SIMEPREVIR] | 0.7 |

What follows are molecules tested on Hepatitis C virus (assay: Ratio of EC50 for Hepatitis C virus subtype 1b expressing NS3 V36L mutant to EC50 for Hepatitis C virus subtype 1b expressing WT NS3 infected in HuH7 cells after 48 hrs by luciferase reporter assay). Conditions: not given.
Type: functional, Hepacivirus hominis, genotype 1b, Huh-7
Outline: as §2

| SMILES | Ratio EC50 |
| --- | --- |
| COc1ccc2c(O[C@@H]3C[C@H]4C(=O)N[C@]5(C(=O)NS(=O)(=O)C6CC6)C[C@H]5/C=C\CCCCN(C)C(=O)[C@@H]4C3)cc(-c3nc(C(C)C)cs3)nc2c1C [SIMEPREVIR] | 1.7 |

What follows are molecules tested on Hepatitis C virus (assay: Antiviral activity against Hepatitis C virus subtype 1b expressing NS3 S138T mutant infected in HuH7 cells after 48 hrs by luciferase reporter assay). Conditions: genotype 1b, Huh-7, 48 h.
Type: functional, organism-based, Hepacivirus hominis
Outline: as §1

| SMILES | EC50 [nM] |
| --- | --- |
| COc1ccc2c(O[C@@H]3C[C@H]4C(=O)N[C@]5(C(=O)NS(=O)(=O)C6CC6)C[C@H]5/C=C\CCCCN(C)C(=O)[C@@H]4C3)cc(-c3nc(C(C)C)cs3)nc2c1C [SIMEPREVIR] | 77 |

The molecules below were run on Hepatitis C virus (assay: Antiviral activity against Hepatitis C virus subtype 1b expressing NS3 Q80H and D168E mutant infected in HuH7 cells after 48 hrs by luciferase reporter assay). Conditions: genotype 1b, Huh-7, 48 h.
Type: functional, organism-based, Hepacivirus hominis
Outline: as §1

| SMILES | EC50 [nM] |
| --- | --- |
| COc1ccc2c(O[C@@H]3C[C@H]4C(=O)N[C@]5(C(=O)NS(=O)(=O)C6CC6)C[C@H]5/C=C\CCCCN(C)C(=O)[C@@H]4C3)cc(-c3nc(C(C)C)cs3)nc2c1C [SIMEPREVIR] | 1360 |

What follows are molecules tested on Hepatitis C virus (assay: Antiviral activity against Hepatitis C virus subtype 1b expressing NS3 F43S mutant infected in HuH7 cells after 48 hrs by luciferase reporter assay). Conditions: genotype 1b, Huh-7, 48 h.
Type: functional, organism-based, Hepacivirus hominis
Outline: as §1

| SMILES | EC50 [nM] |
| --- | --- |
| COc1ccc2c(O[C@@H]3C[C@H]4C(=O)N[C@]5(C(=O)NS(=O)(=O)C6CC6)C[C@H]5/C=C\CCCCN(C)C(=O)[C@@H]4C3)cc(-c3nc(C(C)C)cs3)nc2c1C [SIMEPREVIR] | 83 |

These molecules were tested on Hepatitis C virus (assay: Antiviral activity against Hepatitis C virus subtype 1b expressing NS3 Q80H mutant infected in HuH7 cells after 48 hrs by luciferase reporter assay). Conditions: genotype 1b, Huh-7, 48 h.
Type: functional, organism-based, Hepacivirus hominis
Outline: as §1

| SMILES | EC50 [nM] |
| --- | --- |
| COc1ccc2c(O[C@@H]3C[C@H]4C(=O)N[C@]5(C(=O)NS(=O)(=O)C6CC6)C[C@H]5/C=C\CCCCN(C)C(=O)[C@@H]4C3)cc(-c3nc(C(C)C)cs3)nc2c1C [SIMEPREVIR] | 41 |
